These results are taken from ChEMBL document CHEMBL2169772, “Discovery of (2S)-1-[4-(2-{6-amino-8-[(6-bromo-1,3-benzodioxol-5-yl)sulfanyl]-9H-purin-9-yl}ethyl)piperidin-1-yl]-2-hydroxypropan-1-one (MPC-3100), a purine-based Hsp90 inhibitor” (J Med Chem, 2012).

The nature of data set [1]: Lipophilicity, log P of the compound. The format is physicochemical. Particulars: octanol/water.
In data set [2] the target is T1, Heat shock protein HSP90 (Homo sapiens, UniProt P07900+P08238). The experiment in a line: Inhibition of human HSP90 in DU145 cells assessed as degradation of Akt incubated for 24 hrs by Western blot method. The format is cell-based. Summed up:
(§1)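 Cells exposed to a range of concentrations for 24 h. Lysates analyzed by Western blot with Her2-, Hsp70- and Akt-specific antibodies.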
Background: Immunoblotting shows a protein as a band on a membrane.

A short description of data set [3]: Oral bioavailability in Swiss nude mouse at 100 mg/kg administered using captisol and phosphate buffer system formulation by LC-ESI-MS/MS method. Particulars: in vivo.
A further data set has as its system HT-29. The experiment in a line: Cytotoxicity against human HT-29 cells assessed as inhibition of tumor growth incubated for 72 hrs by luminometry. The format is functional, cell-based. The conditions noted are these: HT-29, 72 h. Summed up: (§2)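 Cells seeded at 5000 per well in DMEM with 10% serum and left overnight. Compound added from DMSO dilutions (0.4% DMSO final) for 72 h. After 5 min at room temperature, ATPLite two-step lysis and substrate added, 5 min incubation, then luminescence read. Values are the mean of at least two experiments.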

Data set [4] is described as follows: Cmax in Swiss nude mouse at 10 mg/kg, po by LC-ESI-MS/MS method. The format is ADME, organism-based. On the set-up: dose 10 mg/kg, route oral. The conditions noted are these: in vivo. In a few lines: (§3)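 Mice dosed by oral gavage, vehicle DMA/PEG300/EtOH/H2O (3/40/12/45, v/v/v/v). Blood drawn by cardiac puncture into EDTA plasma. Three or five animals per time point. Plasma precipitated with acetonitrile plus internal standard. Quantified by LC-ESI-MS/MS against a 10–10 000 ng/mL standard curve with QC samples. Noncompartmental analysis.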

A further data set concerns DU-145. Kind of data set: Cytotoxicity against human DU145 cells assessed as inhibition of tumor growth incubated for 72 hrs by luminometry. The format is functional, cell-based. Particulars: DU-145, 72 h. Summed up: as §2
The test system of data set [5] is NCI-N87. Kind of data set: Antitumor activity against human NCI-N87 cells xenografted in po dosed nude mouse assessed as tumor growth inhibition administered as qd for 22 days measured twice a week. The format is functional, organism-based. Summed up:
(§4)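 Female nude mice (Crl:NU-Fox1nu) implanted subcutaneously in the right flank with 5 million NCI-N87 cells. At median tumor volume of roughly >100 mm3, randomized to 5 cohorts of 10. Dosed orally once daily for 22 days with vehicle (40% w/w Captisol) or 50, 75, 125 or 200 mg/kg. Tumor size and body weight measured at least twice weekly.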
On the technique in general: Xenograft models place foreign cells or tissue in a host animal.

Data set [6] has as its target T1, Heat shock protein HSP90. Kind of data set: Inhibition of human HSP90 in HCT116 cells assessed as degradation of Akt incubated for 24 hrs by Western blot method. The format is cell-based. Summed up:
as §1

Data set [7] has as its system Mus musculus. Kind of data set: Toxicity in nude mouse xenografted with human NCI-N87 cells assessed as effect on body weight at 125 mg/kg, po qd for 22 days measured twice a week. The format is organism-based. Further details: dose 125 mg/kg, route oral. The conditions noted are these: in vivo, 528 h. In a few lines:
as §4

The test system of data set [8] is NCI-N87. Kind of data set: Antitumor activity against human NCI-N87 cells xenografted in nude mouse assessed as tumor regression at 200 mg/kg, po qd for 22 days measured twice a week. Particulars: 528 h.
The target in data set [9] is T1, Heat shock protein HSP90. Kind of data set: Inhibition of human HSP90 in NCI-N87 cells assessed induction of HSP70 incubated for 24 hrs by Western blot method. The format is cell-based. In a few lines:
as §1

Data set [10] concerns Mus musculus. Kind of data set: Toxicity in nude mouse xenografted with human NCI-N87 cells assessed as effect on body weight at 50 mg/kg, po qd for 22 days measured twice a week. The format is organism-based. Further details: dose 50 mg/kg, route oral. Particulars: in vivo, 528 h. Summed up:
as §4

Data set [11] has as its system Mus musculus. Kind of data set: Inhibition of HSP90 in human NCI-N87 cells xenografted nude mouse liver assessed as induction of HSP70 mRNA expression at 50 to 200 mg/kg, po qd for 22 days. The format is functional, organism-based.
The nature of data set [12]: Oral bioavailability in Swiss nude mouse at 10 mg/kg by LC-ESI-MS/MS method. The format is ADME, organism-based. The conditions noted are these: in vivo. In a few lines:
as §3

Data set [13] deals with Mus musculus. The experiment in a line: Inhibition of HSP90 in mouse liver assessed as induction of HSP70 mRNA expression at 100 mg/kg, po after 6 hrs relative to control. The format is functional.
Data set [14] is described as follows: Solubility of compound in phosphate buffer at pH 7.4. The format is physicochemical.
A short description of data set [15]: Metabolic stability in human liver microsomes assessed as percent of residual drug in presence of NADPH incubated for 40 mins by LC-ESI-MS/MS method. The format is ADME, Microsome. The conditions noted are these: liver microsomes, read-out: Stability. In a few lines: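 Test article incubated in duplicate with human liver microsomes (0.5 mg/mL protein) in 100 mM potassium phosphate pH 7.4. Started with 1 mM NADPH. Stopped with acetonitrile at 0, 10, 20 and 40 min. LC-MS/MS peak area at 40 min reported as percent of 0 min. No-NADPH control incubated for 40 min.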
(Microsomes from liver hold many membrane-bound enzymes, among them those of drug oxidation.)

In data set [16] the test system is NCI-N87. The experiment in a line: Antitumor activity against human NCI-N87 cells xenografted in nude mouse assessed as tumor regression at 125 mg/kg, po qd for 22 days measured twice a week. Particulars: 528 h.
The test system of data set [17] is Mus musculus. The experiment in a line: Toxicity in nude mouse xenografted with human NCI-N87 cells assessed as effect on body weight at 75 mg/kg, po qd for 22 days measured twice a week. The format is organism-based. On the set-up: dose 75 mg/kg, route oral. Particulars: in vivo, 528 h. Summed up:
as §4

Values after ≈ are worked out from the molar mass of the structure shown. Active and inactive are the calls of the source. No cut-off for these calls is given here. Where only a bound is given, the exact number is not on record here.

Usually logP stands for a log measure of how a compound divides between an organic and an aqueous phase. Low readings indicate lower lipophilicity, high ones higher lipophilicity. As a reminder, the IC50 is the point on the concentration scale where inhibition reaches its midpoint. One may read the bioavailability as dose-corrected exposure relative to a reference, in per cent. Lower therefore signals poor availability. The Cmax is the peak of the concentration-time curve. Broadly, the solubility is the concentration that dissolves in the medium under given conditions. A higher solubility goes with a readily soluble substance. Turning to `C[C@H](O)C(=O)N1CCC(CCn2c(Sc3cc4c(cc3Br)OCO4)nc3c(N)ncnc32)CC1`, in data set [1], the logP was 3.32. The inhibition result at Heat shock protein HSP90 [2] (DU-145), on Heat shock protein HSP90 [6] (HCT-116) and on Heat shock protein HSP90 [9] was “Dose-dependent effect” each time. Moreover, the IC50 at Heat shock protein HSP90 [2] (du-145) amounted to 100 nM; in the data set with HT-29, 420 nM; in the data set on DU-145 it was 530 nM; at Heat shock protein HSP90 [6] (hct-116), 100 nM. The values for the bioavailability in data set [3] and in [12] were over 50% and 38%, respectively. The molecule further displayed a Cmax in data set [4] of 2800 ng/mL. For the same molecule, the TGI entry in the data set with NCI-N87 [5] is “Dose-dependent effect”. Also, the Activity entry in the data set with Mus musculus [7], with Mus musculus [10] and in the data set on Mus musculus [17] was “Non-toxic” each time. Also, the tumor regression at 200 mg/kg in the data set on NCI-N87 [8] was found to be 48%. The inhibition entry with Mus musculus [11] was “Active”. The “fold change (FC)” value in the data set on Mus musculus [13] is listed as 53. Further, the solubility in data set [14] was determined as 20 µM (≈ 11 µg/mL). Moreover, the remaining at 40 min in [15] turned out to be 42%. Besides, in the data set on NCI-N87 [16], the tumor regression at 125 mg/kg amounted to 10%.
